From ChEMBL document CHEMBL1629608, “Variations in amino acid composition of antisense peptide-phosphorodiamidate morpholino oligomer affect potency against Escherichia coli in vitro and in vivo” (Antimicrob Agents Chemother, 2009)
Values after ≈ are worked out from the molar mass of the structure shown. Active and inactive are the calls of the source. No cut-off for these calls is given here.

Tests used:
Escherichia coli [1] = test: Antibacterial activity against Escherichia coli K-12 W3110 infected in mouse assessed as reduction of bacterial level in blood at 100 to 300 ug, ip administered 15 mins and 12 hrs postinfection relative to control; assay type: functional, K-12 substr. W3110
How it was run: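 E. coli K-12 W3110 was grown in LB broth for the inoculum and injected intraperitoneally into groups of 3–7 mice. Conjugates were given ip at 15 min and 12 h postinfection (10–300 μg per dose), with water or scrambled-sequence conjugate as controls. Blood drawn at 2, 6, 12, 24 and 48 h was diluted and plated on LB for CFU counts. Survival was followed by Kaplan-Meier, and log CFU was compared by ANOVA with Tukey-Kramer.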

Escherichia coli [2] = test: Antibacterial activity against Escherichia coli K-12 W3110 infected in mouse assessed as reduction of bacterial level in blood at 30 ug, ip administered 15 mins and 12 hrs postinfection measured after 2 hrs post dose relative to control; assay type: functional
How it was run: (§1)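 Mice in groups of 3–7 were infected intraperitoneally with E. coli W3110 from an LB culture. They were dosed ip with 10–300 μg per dose at 15 min and 12 h postinfection. Controls were water or scrambled-sequence PPMO. Blood was taken at 2, 6, 12, 24 and 48 h, diluted and plated on LB for CFU/ml. Log CFU was compared by one-way ANOVA with Tukey-Kramer; mean ± SD.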

Escherichia coli [3] = test: Antibacterial activity against Escherichia coli K-12 W3110 infected in mouse assessed as increase of mouse survival at 30 ug, ip administered 15 mins and 12 hrs postinfection; assay type: functional, organism-based; details: K-12 substr. W3110
How it was run: (§2)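 Mice in groups of 3–7 were infected intraperitoneally with E. coli W3110 from an LB culture. They were treated ip at 15 min and 12 h postinfection with 10, 30, 100 or 300 μg per dose; 300 μg is noted as ~15 mg/kg. Controls were water or scrambled-sequence PPMO. Survival was followed to 48 h and analysed by the Kaplan-Meier method.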

Escherichia coli [4] = test: Antibacterial activity against Escherichia coli K-12 W3110 by microdilution method; assay type: functional; details: K-12 substr. W3110
Escherichia coli [5] = test: Antibacterial activity against Escherichia coli K-12 W3110 infected in mouse assessed as increase of mouse survival at 300 ug, ip administered 15 mins and 12 hrs postinfection; assay type: functional, organism-based; details: K-12 substr. W3110; how it was run: as §2
Escherichia coli [6] = test: Antibacterial activity against Escherichia coli K-12 W3110 infected in mouse assessed as reduction of bacterial level in blood at 30 to 300 ug, ip administered 15 mins and 12 hrs postinfection measured after 2 hrs post dose relative to control; assay type: functional, organism-based; details: K-12 substr. W3110; how it was run: as §1
Escherichia coli [7] = test: Antibacterial activity against Escherichia coli K-12 W3110 infected in mouse assessed as increase of mouse survival at 10 ug, ip administered 15 mins and 12 hrs postinfection; assay type: functional, organism-based; details: K-12 substr. W3110; how it was run: as §2
Escherichia coli [8] = test: Antibacterial activity against Escherichia coli K-12 W3110 infected in mouse assessed as reduction of bacterial level in blood at 100 to 300 ug, ip administered 15 mins and 12 hrs postinfection; assay type: functional, K-12 substr. W3110; how it was run: as §1
Escherichia coli [9] = test: Antibacterial activity against Escherichia coli K-12 W3110 infected in mouse assessed as increase of mouse survival at 100 ug, ip administered 15 mins and 12 hrs postinfection; assay type: functional, organism-based; details: K-12 substr. W3110; how it was run: as §2

| SMILES | log10cfu (Escherichia coli [1]) | Activity (Escherichia coli [2]; K-12 substr. W3110) | Activity (Escherichia coli [3]) | MIC (Escherichia coli [4]) [µM] | Activity (Escherichia coli [5]) | Activity (Escherichia coli [6]) | Activity (Escherichia coli [7]) | log10cfu (Escherichia coli [8]) | Activity (Escherichia coli [2]) [%] | Activity (Escherichia coli [9]) |
| --- | --- | --- | --- | --- | --- | --- | --- | --- | --- | --- |
| CC1(C)S[C@@H]2[C@H](NC(=O)[C@H](N)c3ccccc3)C(=O)N2[C@H]1C(=O)O [AMPICILLIN] | 3 | inactive | inactive |  |  |  |  |  |  |  |
| Cc1cn([C@H]2CN(P(=O)(OC[C@@H]3CN(P(=O)(OC[C@@H]4CN(P(=O)(OC[C@@H]5CN(P(=O)(OC[C@@H]6CN(P(=O)(OC[C@@H]7CN(P(=O)(OC[C@@H]8CN(P(=O)(OC[C@@H]9CN(P(=O)(OC[C@@H]%10CNC[C@H](n%11cnc%12c(=O)[nH]c(N)nc%12%11)O%10)N(C)C)C[C@H](n%10cc(C)c(=O)[nH]c%10=O)O9)N(C)C)C[C@H](n9cnc%10c(=O)[nH]c(N)nc%109)O8)N(C)C)C[C@H](n8cnc9c(N)ncnc98)O7)N(C)C)C[C@H](n7cc(C)c(=O)[nH]c7=O)O6)N(C)C)C[C@H](n6cnc7c(N)ncnc76)O5)N(C)C)C[C@H](n5cnc6c(=O)[nH]c(N)nc65)O4)N(C)C)C[C@H](n4ccc(N)nc4=O)O3)N(C)C)C[C@@H](COP(=O)(N(C)C)N3C[C@@H](COP(=O)(N(C)C)N4C[C@@H](COP(=O)(N(C)C)N5CCN(C(=O)CCNC(=O)CCCCCNC(=O)[C@H](CCCNC(=N)N)NC(=O)CCCCCNC(=O)[C@H](CCCNC(=N)N)NC(=O)CCCCCNC(=O)[C@H](CCCNC(=N)N)NC(=O)CCCCCNC(=O)[C@H](CCCNC(=N)N)NC(=O)CCCCCNC(=O)[C@H](CCCNC(=N)N)NC(=O)CCCCCNC(=O)[C@@H](N)CCCNC(=N)N)CC5)O[C@@H](n5ccc(N)nc5=O)C4)O[C@@H](n4cc(C)c(=O)[nH]c4=O)C3)O2)c(=O)[nH]c1=O (stereo partly specified) |  |  | inactive | 1.25 (≈ 6.84 µg/mL) | inactive | Active | inactive | 3 | 88 | Active |
